Htt clearance: clearance of mutant huntingtin inclusions, primary screen, imaging, HeLa Exon1htt(103Q)mCFP, confocal imaging; aggregate imaging; zero = plate's median compound well; AID 853, 2007; actives 0.42% (n = 47,000); inhibition, % at 1.5 µM;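 active means inhibition of aggregate fluorescence above about 70%, also judged a hit by eye on the cell image, limit read from the data, passing the limit was not always enough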;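 further: cells exposed to compound for three days before fixation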
SF1 activator: activators of human SF-1, primary screen, cell-based, CHO-K1, Gal4-SF-1 LBD, luciferase luminescence; actives 1.9% (n = 65,000); Steroidogenic factor 1 (Homo sapiens), Q13285; CHO-K1 Gal4-SF-1 LBD luciferase reporter; % increase over DMSO SF-1-specific signal; activation, % at 10 µM;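 active means activation above the mean activation of all tested compounds plus 3 SD, cut at about 50% in these data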
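Material: CHO-K1 cells with Gal4–hSF-1 LBD chimera plus Gal4-driven luciferase / Input: 4,000 CHO-K1 cells per well / Incubation: compound exposure 20 h at 37 °C / Signal: luminescence read 15 min after SteadyLite luciferase reagent, after room-temperature equilibration / Read-out: percent activation versus DMSO / Benchmarks: DMSO negative control and −SF1 background wells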
M1 antagonist: antagonists of rat M1 muscarinic receptor. B-score at 10 µM. Muscarinic acetylcholine receptor M1 (Rattus norvegicus), P08482. CHO-M1 cells, Fluo-4 calcium, ACh EC80 antagonist mode; stronger effect = lower value. actives 3.4% (n = 64,000). AID 628, 2007;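 active means calcium fluorescence response, raw or row-and-column corrected B-score, differing from the plate sample mean either way at a set confidence level, mostly lower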
D1 mod: D1 CRE-luciferase signal change, two-sided – cell-based, HEK293 D1, dopamine EC30, D1 allosteric modulator project, primary screen. D(1A) dopamine receptor (Homo sapiens), P21728. actives 5.9% (n = 58,000). dopamine EC30 potentiation; actives deviate in either direction. AID 641, 2007. B-score at 10 µM;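 active means luminescence count or its row- and column-corrected plate score outside the 99.7% band of the plate's sample wells, on either side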
Target sequence (P21728 whole entry, looked up): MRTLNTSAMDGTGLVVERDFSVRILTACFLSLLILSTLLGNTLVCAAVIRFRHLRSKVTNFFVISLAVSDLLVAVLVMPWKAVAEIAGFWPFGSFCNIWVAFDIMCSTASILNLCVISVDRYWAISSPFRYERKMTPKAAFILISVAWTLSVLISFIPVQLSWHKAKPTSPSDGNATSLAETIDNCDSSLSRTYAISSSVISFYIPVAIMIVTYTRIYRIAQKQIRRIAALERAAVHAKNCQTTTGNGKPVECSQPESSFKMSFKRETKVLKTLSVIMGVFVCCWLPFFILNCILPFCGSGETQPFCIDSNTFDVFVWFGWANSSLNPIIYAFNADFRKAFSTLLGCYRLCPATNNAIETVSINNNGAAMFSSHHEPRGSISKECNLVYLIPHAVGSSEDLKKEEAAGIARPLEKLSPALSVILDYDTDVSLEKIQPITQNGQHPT
RORa activator: activators of orphan receptor RORA, primary screen, cell-based, luminescence; Nuclear receptor ROR-alpha (Homo sapiens), P35398; CHO-K1 Gal4-RORA LBD luciferase reporter; percent increase over mock-subtracted basal signal; activation, % at 10 µM; actives 1.5% (n = 65,000); AID 560, 2006;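 active means activation above the mean of all tested compounds plus 3 SD, cut at about 49% in these data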;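 further: 0% = DMSO-treated RORA cells and 100% = added signal equal to DMSO minus mock-transfected cells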
M1 ag: M1 muscarinic receptor agonists, primary screen, CHO-M1 cells, Fluo-4 calcium, agonist mode | Fluo-4 calcium fluorescence; stronger effect = higher value | actives 3% (n = 64,000) | B-score at 10 µM;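 active means fluorescence rise, raw or as B-score row- and column-corrected plate score, outside the 99.7% band of its plate's samples, either direction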
D1 mod confirm: D1 receptor positive allosteric modulators, retest, confirmation, cell-based, HEK293 D1, CRE-luciferase, duplicate; actives 88% (n = 2,200); luminescence at 10 µM; dopamine EC30 potentiation; stronger effect = higher value; shares compounds with D1 mod;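 active means luminescence in either of two replicates above the same-plate mean plus 3 SD of the low-dose dopamine control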
D1 no dopamine: D1 receptor agonism without dopamine, confirmation, mechanism study for D1 allosteric modulator project, cell-based, HEK293 D1, CRE-luciferase, secondary assay 1; actives 0.8% (n = 1,900); luminescence at 10 µM; shares compounds with D1 mod; luminescence, no dopamine; stronger effect = higher value; AID 646, 2007; in the data active means luminescence above about 3900
Isoprot counter: counter-screen for D1 modulators: isoproterenol response in HEK293 cells | shares compounds with D1 mod | HEK293 D1 CRE-luciferase, isoproterenol EC30 counter-screen | calls only at 10 µM | actives 63% (n = 2,200) | AID 647;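 active means luminescence in either replicate above plate mean of wells with a partly effective reference agonist dose plus 3 SD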;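 further: isoproterenol raises cAMP through native beta-adrenoceptor Gs so signal bypasses D1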
Numbers without * were called inactive; i = inactive; . = no result shown; + = active, no number. Compounds with a hit are over-represented: about 11% of the library has one in this group of screens.

SMILES	Htt clearance	SF1 activator	M1 antagonist	D1 mod	RORa activator	M1 ag	D1 mod confirm	D1 no dopamine	Isoprot counter
CCc1nn(CCCC(=O)N2CCc3ccccc3C2)c(=O)c2cc3occc3n12	.	3	-0.03	2.9*	-3	2.4	10688*	1800	i
COc1ccc(C2N3CC4(C)CN2CC(C)(C3)C4O)cc1 (configuration not stated)	2	16	0.1	0.95	18	0.071	.	.	.
Cn1nnnc1SCC(=O)Nc1nc(-c2ccccc2)c(-c2ccccc2)o1	-8	-2	0.66	3.7*	-1	0.086	9488*	1600	i
N#Cc1nc(-c2ccco2)oc1NCCc1ccccc1	6	-7	-0.9	5.5*	32	-0.049	13580*	1764	+
CCCN1C2CCCC1CC(NC(=O)c1ccccc1)C2 (configuration not stated)	-6	10	-2.5	.	-7	-0.094	.	.	.
Cc1nc2nc(C)n(-c3ccccc3)c2s1	11	9	0.28	15*	0	1.5	21228*	1820	+
CCOc1ccc2nc(NC(=O)COC)sc2c1	.	15	-0.0038	-1.3	7	-0.54	.	.	.
O=C(CSc1nnnn1-c1ccc(Cl)cc1)N1CCc2ccccc2C1	.	7	0.27	-0.096	2	1.6	.	.	.
CCCc1nc(SCC(=O)c2ccc(OC)cc2)c2c(=O)n(C)c(=O)n(C)c2n1	.	9	0.88	0.28	-4	1.3	.	.	.
COCCN(CCOC)Cc1cc(=O)oc2cc3c(cc12)CCC3	-35	-12	.	2.4*	-21	.	9280*	.	+
COc1ccc(-c2nnc(SCC(=O)N3CCCCC3)o2)cc1OC	.	10	0.53	4.9	-1	0.54	.	.	.
CCS(=O)(=O)N1CCCC(C(=O)NC2CCC(C)CC2)C1 (configuration not stated)	62	18	-1.4	-0.62	17	0.6	.	.	.
CCCn1c(=O)c2ccccc2n2c(SCc3nc4ccccc4s3)nnc12	.	70*	0.12	6.7*	42	1.8	7964*	1868	i
N#Cc1cn(-c2ccccc2)nc1-c1ccccc1	.	13	-0.028	5.7*	1	0.05	9992*	1616	i
CCOc1ccc(C(=O)OCn2nnc3ccccc3c2=O)cc1OC	.	-3	1.7	16*	15	0.84	23528*	1684	+
CCOC(=O)c1c(C)[nH]c(C(=O)Cn2nnc(-c3ccc(Cl)cc3)n2)c1C	.	-11	0.14	0.86	-27	-0.098	.	.	.
CCc1ccc2[nH]c(=O)c(C(c3nnnn3CC3CCCO3)N3CCN4CCCC4C3)cc2c1 (configuration not stated)	.	-11	-0.027	0.24	-16	-0.5	.	.	.
c1ccc(CSc2nncn2-c2ccccn2)cc1	.	0	-1.7	7.9*	-4	-0.68	12884*	1752	+
CCOC(=O)C(NC(C)=O)(Nc1ccc(S(=O)(=O)Nc2cc(C)on2)cc1)C(F)(F)F (configuration not stated)	5	.	.	.	.	.	.	.	.
CCn1c(SCC(=O)N2CCCc3ccccc32)nnc1-c1ccoc1C	0	.	.	.	.	.	.	.	.
COc1ccc(C(=O)N=c2sc3c(C)ccc(OC)c3n2C)cc1	51	.	.	.	.	.	.	.	.
COc1ccc(NC(=O)CC2C(=O)N(c3cccc(OC)c3)C(=O)N2CCC(C)C)cc1 (configuration not stated)	-23	.	.	.	.	.	.	.	.
CCOC(=O)N1CCc2c(sc3c2C(=O)NC(c2ccccc2)N3)C1 (configuration not stated)	20	36	0.24	0.33	4	-1	.	.	.
CC1CCCCN1C(=O)CSc1nnc(-c2c[nH]c3ccccc23)o1 (configuration not stated)	.	32	-0.14	0.39	19	-0.88	.	.	.
CNC(=O)C1CC(=O)N(Cc2ccc3c(c2)OCO3)C(=Nc2ccc(OC)cc2)S1 (configuration not stated)	.	-16	0.5	-0.89	-12	-0.77	.	.	.
SMILES	Htt clearance	SF1 activator	M1 antagonist	D1 mod	RORa activator	M1 ag	D1 mod confirm	D1 no dopamine	Isoprot counter
COc1cc2c(cc1OC)-c1cc(NC3CCCCCCC3)nc(=O)n1CC2	-1	8	0.011	7.6*	4	0.056	20716*	2740	+
Oc1ccc(-c2nc(-c3ccc(O)c(O)c3)cs2)cc1	.	28	.	6.7*	39	.	7572*	2480	+
COc1cc(C(=O)N2CCN(c3cc(Cl)ccc3Cl)CC2)cc(OC)c1OC	.	-38	0.56	6.5*	1	-0.072	10496*	1588	+
CC1(C)Cc2c(sc(NC(=O)c3ccco3)c2C(=O)O)CO1	-4	.	.	.	.	.	.	.	.
CCSc1nnc2c(n1)OC1(CCCC1)Nc1ccccc1-2	19	-13	0.01	6.6*	28	0.2	15136*	1636	+
C/C(Cl)=C/Cn1c(SC(C)C)nc2c1c(=O)[nH]c(=O)n2C	52	-6	-1.4	32*	-11	-0.66	17228*	1588	+
O=C(c1ccncc1)N1CCN(C(=O)c2cccc3ccccc23)CC1	.	-7	0.012	-0.0045	0	-0.038	.	.	.
Cc1cc2c3nonc3ccc2n1-c1ccccc1	.	.	0.11	1.1	.	1.1	.	.	.
CCOC(=O)C1=C(N)Oc2c(c(=O)[nH]c3ccccc23)C1c1ccccc1 (configuration not stated)	-67	.	.	.	.	.	.	.	.
Cn1c(=O)c2c(nc(SCCCC#N)n2Cc2c(F)cccc2Cl)n(C)c1=O	.	-10	-0.41	5.8*	-1	-1.1	7192*	1824	+
CCOC(=O)CC(=O)Nc1ccc(C(=O)OCC)cc1	-31	1	0.38	4.5*	3	0.22	6944	1692	i
Brc1ccc2oc3c(N4CCOCC4)ncnc3c2c1	.	13	-0.23	5.1*	40	2.1	8996*	1872	+

Compound activity: PubChem BioAssay, several laboratories
